Compounds with a hit are over-represented: about 1.8% of the library has one in this group of screens.
M5 PAM = positive allosteric modulators of human muscarinic M5 receptor. P08912. CHO-K1 hM5, Fluo-8 calcium, ACh EC20 PAM; 0% = ACh EC20, 100% = ACh EC100. activation, % at 3 µM. hit rate 0.3% among 360,000;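 active = activation above the run cutoff, the mean activation of all test compounds plus 3 SD, cut at about 18% in these data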
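Measured by: Fluo-8 calcium fluorescence; material: human M5 receptor in CHO-K1 cells; schedule: Post-acetylcholine fluorescence recording 140 s; benchmarks: low control EC20 acetylcholine (0%), high control EC100 acetylcholine (100%); read-out: Max/basal fluorescence ratio as % of EC20–EC100 ACh window; compound: single dose, 3 µM nominal final test concentration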
CHRM4 antagonist = antagonists of human muscarinic M4 receptor (CHRM4) | inhibition, % at 3 µM | CHO-hM4 cells, ACh EC80, Fluo-8 calcium fluorescence | hit rate 0.73% among 360,000;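 active = inhibition above its plate's cutoff, the mean inhibition of sample wells plus 3 SD, cut at about 27% in these data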;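 note: 0% = acetylcholine EC80 with DMSO and 100% = DMSO without agonist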
Target sequence (P08173 whole entry, looked up): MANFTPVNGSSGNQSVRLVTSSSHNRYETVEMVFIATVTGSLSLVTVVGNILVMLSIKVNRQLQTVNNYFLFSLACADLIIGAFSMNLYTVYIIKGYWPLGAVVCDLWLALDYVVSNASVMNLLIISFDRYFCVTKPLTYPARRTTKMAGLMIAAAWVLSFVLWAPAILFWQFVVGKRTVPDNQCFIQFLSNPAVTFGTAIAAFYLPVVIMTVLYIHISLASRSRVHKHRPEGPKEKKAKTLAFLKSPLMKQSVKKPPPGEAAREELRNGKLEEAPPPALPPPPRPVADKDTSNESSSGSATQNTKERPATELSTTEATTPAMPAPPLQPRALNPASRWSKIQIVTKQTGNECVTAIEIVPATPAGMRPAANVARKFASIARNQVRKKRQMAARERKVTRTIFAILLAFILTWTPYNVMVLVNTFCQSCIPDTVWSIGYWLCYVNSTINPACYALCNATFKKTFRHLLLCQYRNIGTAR
CHRM5 agonist = CHRM5 agonism in calcium assay | activation, % at 3 µM | hit rate 0.19% among 360,000 | P08912 | CHO-K1 hM5 cells, Fluo-8 calcium fluorescence; 0% DMSO wells, 100% maximal acetylcholine response | AID 624037;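 active = activation above the run's mean over test compounds plus 3 SD, cut at about 23% in these data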;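 note: signal is peak over basal fluorescence ratio across the kinetic read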
M4 ag = agonists of human muscarinic M4 receptor (CHRM4); P08173; CHO-K1 hM4/Gqi5, Fluo-8 calcium fluorescence; vehicle 0%, full acetylcholine response 100%; activation, % at 3 µM; hit rate 0.14% among 360,000; AID 624127;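 active = activation above the run mean over all test wells plus 3 SD, cut at about 32% in these data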;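 note: peak over basal fluorescence ratio per well then scaled between controls; 0% = DMSO wells and 100% = acetylcholine at EC100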
M5 antag = blocks acetylcholine activation of human M5 receptor; inhibition, % at 3 µM; hit rate 0.59% among 360,000; CHO-hM5 cells, Fluo-8 calcium fluorescence, ACh EC80; AID 624040; P08912;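 active = inhibition above a per-plate cutoff, the mean of that plate's test compounds plus 3 SD, cut at about 27% in these data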;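 note: 0% = acetylcholine EC80 with DMSO and 100% = DMSO without agonist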
M4 PAM = positive allosteric modulators of human muscarinic M4 receptor. activation, % at 3 µM. P08173. hit rate 0.4% among 360,000. AID 624126. CHO-K1 hM4/Gqi5, Fluo-8 calcium fluorescence, ACh EC20; 0% = ACh EC20, 100% = maximal ACh;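 active = activation above its plate's cutoff, the mean activation of sample wells plus 3 SD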
Active calls of the source: *.

SMILES	M5 PAM	CHRM4 antagonist	CHRM5 agonist	M4 ag	M5 antag	M4 PAM
O=C1c2ccccc2C(=O)N1Nc1ccccc1	-1	4	-7	0	8	2
CC(C)(C)c1ccc(C(=O)O[C@H]2[C@H](Cc3ccccc3)NS(=O)(=O)[C@H]3C[C@@H]4C=C[C@]23O4)cc1	1	4	1	2	-4	4
CC(=O)c1ccc(NC(=S)NC(C)c2ccc(Cl)cc2Cl)cc1 (centres undefined)	-15	14	14	24	29*	-8
NC(=O)N/N=C/c1ccc([N+](=O)[O-])o1	-3	0	1	1	1	-2
O=C1C2C3C=CC(CO)(O3)C2C(=O)N1c1ccccc1-c1ccccc1 (centres undefined)	14	27*	14	8	-7	-7
COc1cccc(NC(=O)Cn2nnc(C(=O)NCCc3ccccc3)c2N)c1	-2	-3	-2	4	17	-2
CNS(=O)(=O)c1ccc(NS(=O)(=O)c2ccccc2F)cc1	6	7	3	1	-1	16
Cn1nc(C(F)(F)F)c(-c2ccc(F)cc2)c1NC(=O)Nc1ccc(F)cc1	-23	10	-2	15	33*	-14
O=C(N/N=C/c1ccc(F)cc1)c1ccc(OCc2ccccc2)cc1	-3	12	-2	1	1	-3
S=C(NCc1ccco1)Nc1cc(Cl)c(Cl)cc1Cl	-19	-4	0	7	33*	-12
CN(C)CCC=C1c2ccccc2C=Cc2ccccc21	-18	99*	0	5	99*	-19
O=C(Nc1ccncc1)Nc1cccc(Cl)c1	-13	4	9	15	31*	-6
CCCCNC(=O)c1nc(-c2ccncc2)oc1-c1ccccc1	5	-15	0	3	8	4
CCOC(=O)c1cnc2ccc(Br)cc2c1NCC(C)O (centres undefined)	4	-1	-2	0	-2	4
Cc1cc(NC(=O)c2ccc(Cl)cc2)cc(C)c1OCC(=O)N1CCOCC1	0	0	0	5	-7	1
C[C@@H]1CN([C@H](C)CO)C(=O)CCCn2cc(nn2)CO[C@H]1CN(C)S(=O)(=O)c1ccccc1C#N	3	4	0	0	4	1
CCN(CC)C(=O)c1[nH]cnc1C(=O)NCC(=O)OCc1ccccc1	-29	24	3	24	27*	-12
Cc1ccc2cc3cc(C(=O)NCCN4CCOCC4)oc3nc2c1	21*	-6	2	3	-13	12
Cc1nn(-c2cc(N3CCNCC3)ccc2[N+](=O)[O-])c(=O)c2ccccc12	19*	0	-7	1	-4	2
CN1C(=O)[C@@](O)(c2cn(C)c3ccccc23)c2cc(F)ccc21	11	-22	2	3	-19	4
CCOC(=O)c1c(NC(=S)N2CCN(C)CC2)sc2c1CCN(C(=O)OCC)C2	7	-26	5	-1	-1	12*
COc1cccc(-c2cc(C(=O)N3CCN(c4ncccn4)CC3)c3ccccc3n2)c1	-16	23	4	14	16	-9
CCC1(c2ccc(F)cc2)NC(=O)N(CC(=O)c2cc(C)n(C3CC3)c2C)C1=O (centres undefined)	-2	-2	25*	12	10	9
COc1cccc(NC(=O)N(C)C[C@@H]2OCc3cnnn3CCCC(=O)N([C@H](C)CO)C[C@@H]2C)c1	5	-7	0	1	-1	0
CC(=O)c1ccccc1OCC(O)CN1CCN(C(c2ccccc2)c2ccccc2)CC1 (centres undefined)	-31	35*	-11	1	17	-23
SMILES	M5 PAM	CHRM4 antagonist	CHRM5 agonist	M4 ag	M5 antag	M4 PAM
COc1cc2c(cc1OC)C(COc1ccc([N+](=O)[O-])cc1)NCC2 (centres undefined)	-6	-1	-4	3	16	1
COc1ccc(NC(=O)N(C)C[C@H]2Oc3c(NC(=O)Nc4ccc(C(F)(F)F)cc4)cccc3C(=O)N([C@H](C)CO)C[C@@H]2C)cc1	-27	29*	2	37*	16	-6
CC(CCCN(C)C)C(Cc1ccccc1)c1ccccc1 (centres undefined)	-35	29*	-18	10	31*	-17
CCc1cccc(N(CC(=O)NC2CCCCC2)C(=O)c2csnn2)c1	-2	-4	0	2	1	1
COc1cccc(-c2c(C(=O)N/N=C/c3cccs3)nnn2-c2nonc2N)c1	-4	-9	31*	8	-4	3
O=C(Nc1c(F)cccc1F)c1ccc2c(c1)CCN2S(=O)(=O)c1ccccc1	2	5	-5	6	11	-14
COc1cc(/C=C(\C#N)c2nc3ccccc3s2)cc([N+](=O)[O-])c1O	0	15	7	3	0	7
Cc1ccc(Nc2nc3ccccc3nc2Nc2c(C)n(C)n(-c3ccccc3)c2=O)cc1	23*	-5	3	1	-11	12
O=C1NC(=Nc2cccnc2)S/C1=C/c1ccc(F)cc1	6	-19	1	2	2	16*
CC(C)(C)N1CC23CCC(C[C@@H]2C1=O)O3 (some centres undefined)	2	4	2	1	5	10
COc1cccc(-c2cnc(C(O)c3ccc(Cl)cc3C)[nH]2)c1 (centres undefined)	-2	-14	4	9	5	5
COc1ccccc1CN1C(=O)C(C)ON=C1c1ccccc1F (centres undefined)	-1	-5	-3	1	-2	5
Cn1c(CCN2CCN(c3ccccn3)CC2)nc2cc(NC(=O)COc3ccc(Cl)cc3)ccc21	-16	21	-5	22	27*	-14
COc1ccc(N2CCN(Cc3nc(N)nc(Nc4ccccc4OC)n3)CC2)cc1	-7	27*	0	-1	-2	10
Cc1cccc(C)c1NC(=O)C(C)n1c(-c2ccc(=O)[nH]c2)nc2ccccc21 (centres undefined)	-1	-7	1	4	-2	7
C#CCOC(=O)CCCC(=O)NCCCCCCCC	27*	-12	9	1	0	12
Brc1cnc(N2CCCC2)nc1N1CCOCC1	-1	27*	-3	0	5	11
CCNc1nc(N2CCCC2)nc(N2CCCC2)n1	0	4	-7	0	2	-8
COc1ccc(S(=O)(=O)N(C)C[C@@H]2OCc3cnnn3CCCC(=O)N([C@@H](C)CO)C[C@@H]2C)cc1	-3	-17	1	1	-5	19*
CCCCN([C@H](CO)C(C)C)S(=O)(=O)c1ccccc1Br	-1	-20	-3	-1	4	9
Cc1n[nH]c(C)c1Cc1c(F)cccc1Cl	28*	-2	-10	4	26	2
O=C(c1ccc2c(c1)OCCO2)N1CCCCC1	3	0	1	1	-2	27*
CCn1cc(-c2n[nH]c(=S)n2-c2ccc(C)cc2Br)c(=O)c2ccc(C)nc21	2	0	6	0	-3	-6
